Laboratory results from ChEMBL document CHEMBL1154186, “Synthesis, kinase inhibitory potencies, and in vitro antiproliferative evaluation of new Pim kinase inhibitors” (J Med Chem, 2009).

Legend:
[1] = molecular target: MAP kinase-interacting serine/threonine-protein kinase 2 (Homo sapiens) (UniProt Q9HBH9); assay: Inhibition of MNK2 assessed as residual enzyme activity at 10 uM relative to untreated control
How it was run: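 Assayed with [γ-33P]ATP at 50 µM and 10 mM Mg acetate in 50 mM Tris/HCl pH 7.5, 0.1 mM EGTA, 0.1% 2-mercaptoethanol, 30 min, 21 °C. Phosphoric acid stop, P81 filter capture. ERK2 and Lck are mouse; AMPK is rat. 10 µM compound; % activity remaining relative to control without inhibitor, duplicates.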

[2] = molecular target: Serine/threonine-protein kinase PAK 6 (Homo sapiens) (UniProt Q9NQU5); assay: Inhibition of PAK6 assessed as residual enzyme activity at 10 uM relative to untreated control
Sequence of Serine/threonine-protein kinase PAK 6 (Homo sapiens) (Q9NQU5 whole entry, looked up): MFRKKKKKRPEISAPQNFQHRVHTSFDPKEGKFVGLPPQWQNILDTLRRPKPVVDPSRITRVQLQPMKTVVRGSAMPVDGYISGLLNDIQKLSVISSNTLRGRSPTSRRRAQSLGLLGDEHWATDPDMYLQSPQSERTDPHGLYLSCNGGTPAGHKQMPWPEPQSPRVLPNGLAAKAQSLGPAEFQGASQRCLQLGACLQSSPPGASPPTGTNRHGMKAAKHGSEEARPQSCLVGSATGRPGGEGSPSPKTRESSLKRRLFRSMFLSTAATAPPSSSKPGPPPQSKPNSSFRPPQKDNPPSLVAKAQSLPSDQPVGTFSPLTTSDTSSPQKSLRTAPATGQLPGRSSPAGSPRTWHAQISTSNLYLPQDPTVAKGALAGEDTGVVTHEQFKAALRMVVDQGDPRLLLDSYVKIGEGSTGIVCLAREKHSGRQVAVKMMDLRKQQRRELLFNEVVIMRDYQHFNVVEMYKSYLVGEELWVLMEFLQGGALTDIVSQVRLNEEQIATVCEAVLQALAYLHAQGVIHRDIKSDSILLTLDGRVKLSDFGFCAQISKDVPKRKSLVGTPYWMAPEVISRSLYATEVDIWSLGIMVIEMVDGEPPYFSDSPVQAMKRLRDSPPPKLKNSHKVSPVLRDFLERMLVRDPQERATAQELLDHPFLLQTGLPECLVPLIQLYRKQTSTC
How it was run: (§1)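 Kinases of human origin, except CK1δ, which is rat. Run in 50 mM Tris/HCl pH 7.5, 0.1 mM EGTA, 0.1% 2-mercaptoethanol and 10 mM Mg acetate, with [γ-33P]ATP at 20 µM, 30 min at 21 °C. Acid-stopped and captured on P81 filters. Compound tested at 10 µM; residual % of uninhibited control, duplicate determinations.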

[3] = molecular target: T1, Eukaryotic elongation factor 2 kinase (Homo sapiens) (UniProt O00418); assay: Inhibition of EF2K assessed as residual enzyme activity at 10 uM relative to untreated control
T1 sequence (whole entry): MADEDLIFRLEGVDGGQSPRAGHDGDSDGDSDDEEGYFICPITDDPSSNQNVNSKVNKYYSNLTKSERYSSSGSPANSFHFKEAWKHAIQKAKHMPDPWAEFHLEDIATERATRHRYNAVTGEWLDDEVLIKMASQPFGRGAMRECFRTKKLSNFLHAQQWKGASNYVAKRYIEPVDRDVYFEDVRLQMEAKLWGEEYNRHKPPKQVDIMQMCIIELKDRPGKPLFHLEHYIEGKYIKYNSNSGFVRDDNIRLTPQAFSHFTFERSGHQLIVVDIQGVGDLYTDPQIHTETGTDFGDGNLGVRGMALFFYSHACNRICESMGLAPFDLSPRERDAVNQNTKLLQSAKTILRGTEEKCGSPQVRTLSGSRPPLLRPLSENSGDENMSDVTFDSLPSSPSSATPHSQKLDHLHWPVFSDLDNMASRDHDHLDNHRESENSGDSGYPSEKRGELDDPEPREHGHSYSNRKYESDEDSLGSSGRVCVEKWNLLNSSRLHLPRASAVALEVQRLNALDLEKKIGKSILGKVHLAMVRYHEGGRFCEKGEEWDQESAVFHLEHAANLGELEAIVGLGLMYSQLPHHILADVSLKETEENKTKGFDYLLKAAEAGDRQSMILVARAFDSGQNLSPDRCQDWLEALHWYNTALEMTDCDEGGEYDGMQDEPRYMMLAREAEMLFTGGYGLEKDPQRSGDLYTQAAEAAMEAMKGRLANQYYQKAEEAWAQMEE

[4] = molecular target: Calcium/calmodulin-dependent protein kinase kinase 2 (Homo sapiens) (UniProt Q96RR4); assay: Inhibition of CAMKKbeta assessed as residual enzyme activity at 10 uM relative to untreated control
Sequence of Calcium/calmodulin-dependent protein kinase kinase 2 (Homo sapiens) (Q96RR4 2-588 limits assumed): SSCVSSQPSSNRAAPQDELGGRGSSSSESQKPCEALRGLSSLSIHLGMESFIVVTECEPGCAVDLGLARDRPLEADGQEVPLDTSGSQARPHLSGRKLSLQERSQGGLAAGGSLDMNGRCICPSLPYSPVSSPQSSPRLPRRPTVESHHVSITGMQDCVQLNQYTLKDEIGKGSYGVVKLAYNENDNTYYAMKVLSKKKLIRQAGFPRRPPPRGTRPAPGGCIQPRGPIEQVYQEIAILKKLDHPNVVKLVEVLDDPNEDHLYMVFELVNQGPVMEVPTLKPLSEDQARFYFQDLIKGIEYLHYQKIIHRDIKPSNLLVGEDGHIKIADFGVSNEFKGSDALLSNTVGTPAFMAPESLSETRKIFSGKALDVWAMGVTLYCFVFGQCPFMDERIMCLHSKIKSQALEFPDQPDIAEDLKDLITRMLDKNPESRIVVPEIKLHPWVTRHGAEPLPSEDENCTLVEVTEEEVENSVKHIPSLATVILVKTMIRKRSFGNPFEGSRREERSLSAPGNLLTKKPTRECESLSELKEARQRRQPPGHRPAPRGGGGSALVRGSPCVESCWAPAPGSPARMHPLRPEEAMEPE

[5] = molecular target: MAP/microtubule affinity-regulating kinase 3 (Homo sapiens) (UniProt P27448); assay: Inhibition of MARK3 assessed as residual enzyme activity at 10 uM relative to untreated control
Sequence of MAP/microtubule affinity-regulating kinase 3 (Homo sapiens) (P27448 whole entry, looked up): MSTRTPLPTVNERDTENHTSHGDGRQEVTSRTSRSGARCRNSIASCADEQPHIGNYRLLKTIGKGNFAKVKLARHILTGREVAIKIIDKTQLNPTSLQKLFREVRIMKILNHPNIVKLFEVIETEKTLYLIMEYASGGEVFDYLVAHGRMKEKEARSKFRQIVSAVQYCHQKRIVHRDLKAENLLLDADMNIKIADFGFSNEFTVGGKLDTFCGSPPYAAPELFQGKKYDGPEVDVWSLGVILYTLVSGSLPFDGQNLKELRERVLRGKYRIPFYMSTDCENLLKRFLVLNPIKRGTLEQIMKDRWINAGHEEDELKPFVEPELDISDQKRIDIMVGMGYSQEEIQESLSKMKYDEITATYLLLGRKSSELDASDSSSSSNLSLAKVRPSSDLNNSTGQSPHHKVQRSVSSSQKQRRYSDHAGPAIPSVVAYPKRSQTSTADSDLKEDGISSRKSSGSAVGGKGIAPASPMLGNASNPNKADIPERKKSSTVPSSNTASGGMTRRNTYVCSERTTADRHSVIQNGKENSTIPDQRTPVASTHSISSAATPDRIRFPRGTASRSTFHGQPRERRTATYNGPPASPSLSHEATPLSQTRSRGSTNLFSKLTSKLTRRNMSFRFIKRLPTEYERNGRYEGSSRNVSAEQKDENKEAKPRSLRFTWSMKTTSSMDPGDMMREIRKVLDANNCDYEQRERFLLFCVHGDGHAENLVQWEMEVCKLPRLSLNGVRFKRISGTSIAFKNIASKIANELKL
How it was run: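 Radiometric filter-binding assay at 21 °C for 30 min. Mix: 50 mM Tris/HCl pH 7.5, 0.1 mM EGTA, 0.1% 2-mercaptoethanol, 10 mM Mg acetate and [γ-33P]ATP (800 cpm/pmol) at 5 µM. Stopped with orthophosphoric acid and spotted on P81. Compound at 10 µM; activity given as % remaining versus no-inhibitor control, duplicates. Kinases human full-length unless noted.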

[6] = molecular target: Protein kinase C zeta type (Homo sapiens) (UniProt Q05513); assay: Inhibition of PKCzeta assessed as residual enzyme activity at 10 uM relative to untreated control
Sequence of Protein kinase C zeta type (Homo sapiens) (Q05513 whole entry, looked up): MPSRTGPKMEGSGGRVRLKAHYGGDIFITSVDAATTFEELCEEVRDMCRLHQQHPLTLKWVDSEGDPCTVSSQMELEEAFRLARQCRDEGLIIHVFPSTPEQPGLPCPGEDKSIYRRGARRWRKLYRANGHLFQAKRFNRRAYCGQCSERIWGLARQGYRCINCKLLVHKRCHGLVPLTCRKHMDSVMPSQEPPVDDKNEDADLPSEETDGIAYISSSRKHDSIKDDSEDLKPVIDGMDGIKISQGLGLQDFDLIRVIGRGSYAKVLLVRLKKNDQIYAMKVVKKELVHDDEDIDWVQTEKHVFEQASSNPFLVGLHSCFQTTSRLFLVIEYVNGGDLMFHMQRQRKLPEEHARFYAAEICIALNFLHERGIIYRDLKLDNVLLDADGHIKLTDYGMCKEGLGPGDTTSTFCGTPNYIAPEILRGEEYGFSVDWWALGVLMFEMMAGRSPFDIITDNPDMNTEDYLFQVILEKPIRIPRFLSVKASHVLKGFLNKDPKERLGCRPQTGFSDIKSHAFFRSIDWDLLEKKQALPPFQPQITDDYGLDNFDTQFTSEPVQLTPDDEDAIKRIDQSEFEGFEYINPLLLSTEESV

[7] = Inhibition of PHK assessed as residual enzyme activity at 10 uM relative to untreated control
RSK1 (Rattus norvegicus) = assay: Inhibition of RSK1 assessed as residual enzyme activity at 10 uM relative to untreated control
[8] = Inhibition of CK1 assessed as residual enzyme activity at 10 uM relative to untreated control
[9] = molecular target: T2, 3-phosphoinositide-dependent protein kinase 1 (Homo sapiens) (UniProt O15530); assay: Inhibition of PDK1 assessed as residual enzyme activity at 10 uM relative to untreated control; how it was run: as §1
T2 sequence (whole entry): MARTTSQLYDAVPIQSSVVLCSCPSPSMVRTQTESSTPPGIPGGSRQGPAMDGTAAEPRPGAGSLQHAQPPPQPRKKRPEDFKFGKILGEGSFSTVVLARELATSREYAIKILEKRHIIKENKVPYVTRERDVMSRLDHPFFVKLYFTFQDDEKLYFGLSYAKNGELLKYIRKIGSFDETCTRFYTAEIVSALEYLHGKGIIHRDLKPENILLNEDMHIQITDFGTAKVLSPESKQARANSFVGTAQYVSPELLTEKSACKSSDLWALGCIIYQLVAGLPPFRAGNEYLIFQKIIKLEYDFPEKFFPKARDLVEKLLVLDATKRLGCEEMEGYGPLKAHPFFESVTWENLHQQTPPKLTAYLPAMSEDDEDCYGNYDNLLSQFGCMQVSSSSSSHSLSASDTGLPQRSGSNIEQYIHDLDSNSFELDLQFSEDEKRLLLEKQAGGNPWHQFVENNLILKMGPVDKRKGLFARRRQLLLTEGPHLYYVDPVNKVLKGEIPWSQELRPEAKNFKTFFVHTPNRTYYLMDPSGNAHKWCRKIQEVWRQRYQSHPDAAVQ

[10] = molecular target: Ribosomal protein S6 kinase beta-1 (Homo sapiens) (UniProt P23443); assay: Inhibition of S6K1 assessed as residual enzyme activity at 10 uM relative to untreated control
Sequence of Ribosomal protein S6 kinase beta-1 (Homo sapiens) (P23443 whole entry, looked up): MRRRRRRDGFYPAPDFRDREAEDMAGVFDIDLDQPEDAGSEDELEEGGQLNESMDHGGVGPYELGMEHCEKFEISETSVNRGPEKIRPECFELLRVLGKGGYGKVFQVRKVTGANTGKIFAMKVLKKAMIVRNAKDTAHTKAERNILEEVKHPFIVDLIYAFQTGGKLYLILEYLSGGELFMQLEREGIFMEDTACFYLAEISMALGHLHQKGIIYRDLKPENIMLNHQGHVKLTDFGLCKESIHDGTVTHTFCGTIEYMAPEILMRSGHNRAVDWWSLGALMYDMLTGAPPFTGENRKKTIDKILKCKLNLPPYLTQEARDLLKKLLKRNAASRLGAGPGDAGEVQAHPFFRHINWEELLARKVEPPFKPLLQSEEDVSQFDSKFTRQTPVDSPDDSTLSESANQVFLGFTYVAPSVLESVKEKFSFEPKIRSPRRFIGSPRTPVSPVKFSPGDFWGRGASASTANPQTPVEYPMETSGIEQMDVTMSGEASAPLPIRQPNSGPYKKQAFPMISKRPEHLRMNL
How it was run: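 Buffer Tris/HCl pH 7.5, EGTA and 2-mercaptoethanol. 30 min at 21 °C, compound at 10 µM. P81 filter read-out. Residual activity versus control, duplicates.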

[11] = molecular target: Serine/threonine-protein kinase Chk2 (Homo sapiens) (UniProt O96017); assay: Inhibition of CHK2 assessed as residual enzyme activity at 10 uM relative to untreated control; how it was run: as §1
Sequence of Serine/threonine-protein kinase Chk2 (Homo sapiens) (O96017 whole entry): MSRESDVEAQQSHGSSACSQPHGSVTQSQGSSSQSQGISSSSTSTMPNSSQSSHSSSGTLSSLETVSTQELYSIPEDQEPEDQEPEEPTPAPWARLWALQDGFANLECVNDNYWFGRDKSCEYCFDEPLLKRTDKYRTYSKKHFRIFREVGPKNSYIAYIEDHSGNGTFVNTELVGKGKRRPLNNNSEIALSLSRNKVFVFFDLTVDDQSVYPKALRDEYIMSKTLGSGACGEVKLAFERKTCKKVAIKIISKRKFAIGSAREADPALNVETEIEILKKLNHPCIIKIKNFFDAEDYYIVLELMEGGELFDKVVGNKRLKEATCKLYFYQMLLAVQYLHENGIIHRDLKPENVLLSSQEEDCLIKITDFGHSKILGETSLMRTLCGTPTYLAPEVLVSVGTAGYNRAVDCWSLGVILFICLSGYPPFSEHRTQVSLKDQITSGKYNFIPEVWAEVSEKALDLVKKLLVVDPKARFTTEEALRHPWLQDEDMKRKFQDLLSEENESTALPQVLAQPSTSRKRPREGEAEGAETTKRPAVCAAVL

Sequence of MAP kinase-interacting serine/threonine-protein kinase 2 (Homo sapiens) (Q9HBH9 whole entry, looked up): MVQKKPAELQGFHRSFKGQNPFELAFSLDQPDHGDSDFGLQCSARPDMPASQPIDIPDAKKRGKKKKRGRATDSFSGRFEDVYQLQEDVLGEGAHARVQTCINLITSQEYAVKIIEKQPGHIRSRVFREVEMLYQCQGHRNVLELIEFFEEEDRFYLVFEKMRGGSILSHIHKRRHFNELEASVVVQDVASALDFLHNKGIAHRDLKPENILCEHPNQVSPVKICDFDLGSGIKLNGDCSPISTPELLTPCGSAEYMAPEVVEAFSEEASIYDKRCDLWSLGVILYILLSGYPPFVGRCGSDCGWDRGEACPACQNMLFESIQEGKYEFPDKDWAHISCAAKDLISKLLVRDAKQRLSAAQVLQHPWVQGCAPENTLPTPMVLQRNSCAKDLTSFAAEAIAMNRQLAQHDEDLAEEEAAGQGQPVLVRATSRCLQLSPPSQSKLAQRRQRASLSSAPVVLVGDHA

| SMILES | Activity [1] [%] | Activity [2] [%] | Activity [3] [%] | Activity [4] [%] | Activity [5] [%] | Activity [6] [%] | Activity [7] [%] | Activity (RSK1 (Rattus norvegicus)) [%] | Activity [8] [%] | Activity [9] [%] | Activity [10] [%] | Activity [11] [%] |
| --- | --- | --- | --- | --- | --- | --- | --- | --- | --- | --- | --- | --- |
| O=Cc1c[nH]c2c1ccc1c3ccccc3[nH]c12 | 55 | 94 | 90 | 56 | 88 | 83 | 33 | – | – | – | – | – |
| O=Cc1c[nH]c2ccc3c4ccccc4[nH]c3c12 | 109 | 99 | 105 | 102 | 105 | 91 | 88 | 120 | 113 | 85 | 82 | 89 |
| c1ccc2c(c1)[nH]c1c2ccc2cc[nH]c21 | 95 | 92 | 101 | 93 | 116 | 91 | 90 | 105 | 107 | 86 | 89 | 58 |
| c1ccc2c(c1)[nH]c1c3cc[nH]c3ccc21 | 103 | 91 | 92 | 87 | 94 | 87 | 71 | 99 | 99 | 82 | 87 | 73 |
